Test results taken from ChEMBL document CHEMBL1123346, “Pyrimidinones. 3. N-substituted 6-phenylpyrimidinones and pyrimidinediones with diuretic/hypotensive and antiinflammatory activity” (J Med Chem, 1986).
Activity calls are given as the source filed them.

How the values were obtained:
[1] = Sodium salt excretion in conscious rat at the dose of 100 mg/kg expressed as urinary excretion in treated rats/urinary excretion in control rats; format: ADME, organism-based, Urine; parameters: dose 100 mg/kg; conditions: in vivo
In short: (§1)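 Male rats (~160 g) fasted 24 h, water withheld 1.5 h; oral gavage of compound (0.3-100 mg/kg) in 25 mL/kg saline with 0.5% carboxymethylcellulose; 5 h urine collection in metabolism cages. Urine volume, Na+ and K+ (flame photometry) expressed as treated/control excretion ratio.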

[2] = test system: Rattus norvegicus; test: Compound was tested for urinary volume excretion in conscious rat at the dose of 30 mg/kg expressed as urinary excretion in treated rats/urinary excretion in control rats; format: ADME, organism-based, Urine; parameters: dose 30 mg/kg; conditions: in vivo; in short: as §1
[3] = test system: Rattus norvegicus; test: Blood pressure change in rats after oral administration of 50 mg/kg dose after 4 hours; format: functional
In short: (§2)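 Restrained female Sprague–Dawley rats with indwelling aortic cannulas exteriorized at the nape; direct arterial pressure via transducer, mean pressure by electrical integration of phasic pressure. Readings before and 4 and 24 h after oral dosing (carboxymethylcellulose suspension, 10 mL/kg). Value is change in mean arterial pressure, averaged over two animals.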

[4] = Sodium salt excretion in conscious rat at the dose of 3.0 mg/kg expressed as urinary excretion in treated rats/urinary excretion in control rats; format: ADME, organism-based, Urine; parameters: dose 3 mg/kg; conditions: in vivo; in short: as §1
[5] = Potassium salt excretion in conscious rat at the dose of 10 mg/kg expressed as urinary excretion in treated rats/urinary excretion in control rats; format: ADME, organism-based, Urine; parameters: dose 10 mg/kg; conditions: in vivo; in short: as §1
[6] = Potassium salt excretion in conscious rat at the dose of 3.0 mg/kg expressed as urinary excretion in treated rats/urinary excretion in control rats; format: ADME, organism-based, Urine; parameters: dose 3 mg/kg; conditions: in vivo; in short: as §1
[7] = Potassium salt excretion in conscious rat at the dose of 1.0 mg/kg expressed as urinary excretion in treated rats/urinary excretion in control rats; format: ADME, organism-based, Urine; parameters: dose 1 mg/kg; conditions: in vivo; in short: as §1
[8] = test system: Rattus norvegicus; test: Compound was tested for urinary volume excretion in conscious rat at the dose of 10 mg/kg expressed as urinary excretion in treated rats/urinary excretion in control rats; format: ADME, organism-based, Urine; parameters: dose 10 mg/kg; conditions: in vivo; in short: as §1
[9] = Sodium salt excretion in conscious rat at the dose of 10 mg/kg expressed as urinary excretion in treated rats/urinary excretion in control rats; format: ADME, organism-based, Urine; parameters: dose 10 mg/kg; conditions: in vivo; in short: as §1
[10] = test system: Rattus norvegicus; test: Compound was tested for urinary volume excretion in conscious rat at the dose of 3.0 mg/kg expressed as urinary excretion in treated rats/urinary excretion in control rats; format: ADME, organism-based, Urine; parameters: dose 3 mg/kg; conditions: in vivo; in short: as §1
[11] = Sodium salt excretion in conscious rat at the dose of 1.0 mg/kg expressed as urinary excretion in treated rats/urinary excretion in control rats; format: ADME, organism-based, Urine; parameters: dose 1 mg/kg; conditions: in vivo; in short: as §1
[12] = Potassium salt excretion in conscious rat at the dose of 30 mg/kg expressed as urinary excretion in treated rats/urinary excretion in control rats; format: ADME, organism-based, Urine; parameters: dose 30 mg/kg; conditions: in vivo; in short: as §1
[13] = test system: Rattus norvegicus; test: Compound was tested for urinary volume excretion in conscious rat at the dose of 1.0 mg/kg expressed as urinary excretion in treated rats/urinary excretion in control rats; format: ADME, organism-based, Urine; parameters: dose 1 mg/kg; conditions: in vivo; in short: as §1
[14] = Potassium salt excretion in conscious rat at the dose of 0.3 mg/kg expressed as urinary excretion in treated rats/urinary excretion in control rats; format: ADME, organism-based, Urine; parameters: dose 0.3 mg/kg; conditions: in vivo; in short: as §1
[15] = test system: Rattus norvegicus; test: Compound was tested for urinary volume excretion in conscious rat at the dose of 0.3 mg/kg expressed as urinary excretion in treated rats/urinary excretion in control rats; format: ADME, organism-based, Urine; parameters: dose 0.3 mg/kg; conditions: in vivo; in short: as §1
[16] = test system: Rattus norvegicus; test: Blood pressure change in rats after oral administration of 50 mg/kg dose after 24 hours; format: functional; in short: as §2
[17] = Sodium salt excretion in conscious rat at the dose of 30 mg/kg expressed as urinary excretion in treated rats/urinary excretion in control rats; format: ADME, organism-based, Urine; parameters: dose 30 mg/kg; conditions: in vivo; in short: as §1
[18] = species: Rattus norvegicus; test: Diuretic activity in rats; format: functional, Urine
In short: (§3)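 Male rats (~160 g) fasted 24 h, water withheld 1.5 h, both withheld during test. Gavage 25 mL/kg 0.9% saline with 0.5% carboxymethylcellulose containing compound at 40 mg/kg; urine collected 5 h in metabolism cages. Two-stage test, T/C urine volume per stage; active if product of stage T/Cs ≥3.34.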

[19] = Potassium salt excretion in conscious rat at the dose of 100 mg/kg expressed as urinary excretion in treated rats/urinary excretion in control rats; format: ADME, organism-based, Urine; parameters: dose 100 mg/kg; conditions: in vivo; in short: as §1
[20] = test system: Rattus norvegicus; test: Compound was tested for urinary volume excretion in conscious rat at the dose of 100 mg/kg expressed as urinary excretion in treated rats/urinary excretion in control rats; format: ADME, organism-based, Urine; parameters: dose 100 mg/kg; conditions: in vivo; in short: as §1
[21] = Sodium salt excretion in conscious rat at the dose of 0.3 mg/kg expressed as urinary excretion in treated rats/urinary excretion in control rats; format: ADME, organism-based, Urine; parameters: dose 0.3 mg/kg; conditions: in vivo; in short: as §1
[22] = test system: Rattus norvegicus; test: Inhibition of RPAR administered perorally at 25 mg/kg dose; format: functional; conditions: route oral
In short: (§4)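 Male Wistar rats (180-200 g), 5-10/group, dosed orally (water with Tween-80 suspension) 1 h before iv sensitization with 1 mg bovine serum albumin; 24-h fasted. 60 min later subplantar challenge with 200 µg anti-BSA in left hindpaw. Paw swelling by mercury displacement plethysmography at 2 h post-challenge.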

[23] = test system: Rattus norvegicus; test: Inhibition of RPAR administered perorally at 100 mg/kg dose; format: functional; conditions: route oral; in short: as §4
[24] = test system: Rattus norvegicus; test: Inhibition of RPAR administered perorally at 50 mg/kg dose; format: functional; conditions: route oral; in short: as §4
[25] = test system: Rattus norvegicus; test: Compound was tested for blood pressure change in rats after oral administration of 50 mg/kg dose after 24 hours; format: functional; in short: as §2
[26] = test system: Rattus norvegicus; test: Compound was tested for blood pressure change in rats after oral administration of 50 mg/kg dose after 4 hours; format: functional; in short: as §2
[27] = test system: Rattus norvegicus; test: Compound was tested for inhibition of RPAR administered perorally at 100 mg/kg dose; format: functional; conditions: route oral; in short: as §4
[28] = test system: Rattus norvegicus; test: Compound was tested for inhibition of RPAR administered perorally at 25 mg/kg dose; format: functional; conditions: route oral; in short: as §4
[29] = test system: Rattus norvegicus; test: Compound was tested for inhibition of RPAR administered perorally at 50 mg/kg dose; format: functional; conditions: route oral; in short: as §4
[30] = test system: Rattus norvegicus; test: Compound was tested for inhibition of RPAR administered perorally at 25 mg/kg dose; I=Inactive; format: functional, organism-based; parameters: dose 25 mg/kg; in short: as §4
[31] = species: Rattus norvegicus; test: Compound was tested for diuretic activity in rats; I=Inactive; format: functional, organism-based; conditions: Urine; in short: as §3

SMILES	Na+ excretion [1]	Urinary volume [2]	MABP change [3]	Na+ excretion [4]	K+ excretion [5]	K+ excretion [6]	K+ excretion [7]	Urinary volume [8]	Na+ excretion [9]	Urinary volume [10]	Na+ excretion [11]	K+ excretion [12]	Urinary volume [13]	K+ excretion [14]	Urinary volume [15]	MABP change [16]	Na+ excretion [17]	Diuretic activity [18]	K+ excretion [19]	Urinary volume [20]	other results
NS(=O)(=O)c1cc(C(=O)O)c(NCc2ccco2)cc1Cl [FUROSEMIDE]	4.5	4.7	1 mmHg	1.1	1.6	1.3	1	2.2	1.5	1.3	1.1	2.2	1.2	1	1.1	-3 mmHg	3.1	31.25	3.2	7.2	Na+ excretion [21]: 1.1
CNc1nc(O)c(Br)c(-c2ccccc2)n1																					inhibition in vivo at 25 mg/kg [22]: 42%; inhibition in vivo at 100 mg/kg [23]: 82%; inhibition in vivo at 50 mg/kg [24]: 78%
Cn1c(-c2ccccc2)c(I)c(=O)[nH]c1=O			15 mmHg													-1 mmHg					inhibition in vivo at 25 mg/kg [22]: 33%; inhibition in vivo at 100 mg/kg [23]: 73%; inhibition in vivo at 50 mg/kg [24]: 44%
Oc1nc(O)c(Br)c(-c2ccccc2)n1	1.9	1.5	6 mmHg	1	0.9	1	1	1.2	1.2	1.1	1.2	1.2	1	1	0.9	5 mmHg	1.4	3.53	1.8	2.1	inhibition in vivo at 100 mg/kg [23]: 58%; Na+ excretion [21]: 1.2; inhibition in vivo at 50 mg/kg [24]: 46%
NS(=O)(=O)c1cc2c(cc1Cl)NCNS2(=O)=O [HYDROCHLOROTHIAZIDE]	2.5	2.6		2.1	1.5	1.6	1.6	2.4	2.4	2.2	2	1.5	2.3	1.2	1.9		2.4	7.18	1.7	2.7	MABP change [25]: 2 mmHg; MABP change [26]: 0 mmHg; Na+ excretion [21]: 1.7
Cn1c(-c2ccccc2)c(Cl)c(=O)[nH]c1=O	1.6	1.6	2 mmHg	0.9	1.3	1.1	1.2	1.1	1.1	0.8	1.1	1.7	0.9	0.9	0.9	2 mmHg	1.6	3.49	1.9	1.6	Na+ excretion [21]: 1.1
Cn1c(N)nc(-c2ccccc2)c(Br)c1=O	2.8	2.5	-12 mmHg	1.3	1.7	1.3	1	2.3	2.1	1.4	1.2	2.2	0.9	1.1	1	-7 mmHg	2.5	5.52	2.2	2.8	inhibition in vivo at 100 mg/kg [27]: 74%; inhibition in vivo at 25 mg/kg [28]: 36%; inhibition in vivo at 50 mg/kg [29]: 64%; Na+ excretion [21]: 1
Nc1nc(O)cc(-c2ccccc2)n1																					inhibition [30]: inactive; Diuretic activity [31]: inactive
Cn1c(-c2ccccc2)c(Br)c(=O)[nH]c1=O			1 mmHg													1 mmHg					inhibition in vivo at 25 mg/kg [22]: 22%; inhibition in vivo at 100 mg/kg [23]: 57%; inhibition in vivo at 50 mg/kg [24]: 43%
Cn1c(N)nc(-c2ccccc2)c(I)c1=O	2.7	2.7	-6 mmHg	1.6	1.4	1.2	1.1	2.2	1.9	1.6	1.2	2.1	1.4	1.1	1.3	-13 mmHg	2.4	4.46	1.6	2	inhibition in vivo at 25 mg/kg [22]: 18%; inhibition in vivo at 100 mg/kg [23]: 79%; Na+ excretion [21]: 1.1; inhibition in vivo at 50 mg/kg [24]: 30%
Cn1c(-c2ccccc2)cc(=O)[nH]c1=O			4 mmHg													6 mmHg					inhibition in vivo at 25 mg/kg [22]: 27%; inhibition in vivo at 100 mg/kg [23]: 79%; inhibition in vivo at 50 mg/kg [24]: 47%
Nc1nc(=O)c(Br)c(-c2ccccc2)[nH]1 [BROPIRIMINE]	2.8	2.6	0 mmHg	1.5	1.3	1.1	1	2.5	2.3	1.3	1.3	1.5	1.2	1.1	1.1	-22 mmHg	2.9	7.41	1.3	2.7	inhibition in vivo at 25 mg/kg [22]: 13%; inhibition in vivo at 100 mg/kg [23]: 44%; Na+ excretion [21]: 1.1; inhibition in vivo at 50 mg/kg [24]: 31%
